{"data": "Experimental data gathered from unrelated publications", "PIP5K1A": "Phosphatidylinositol 4-phosphate 5-kinase type-1 alpha (PIP5K1A, Homo sapiens, UniProt Q99755)", "KDR": "Vascular endothelial growth factor receptor 2 (KDR, Homo sapiens, UniProt P35968)", "note": "Each line is one published result; the experiments were not run side by side."}
{"Compound": "CCCCC(=O)Nc1ccc(-c2ccc3ncn(CCC)c(=O)c3c2)cn1", "target": "Interleukin-1 receptor-associated kinase 3 (IRAK3, Homo sapiens, UniProt Q9Y616)", "test": "binding, competition with immobilised ligand", "conditions": "0.5 µM", "measurement": "remaining binding", "result": "99%"}
{"Compound": "Cc1cc(S(=O)(=O)N[C@H]2CC[C@H](CN3CCN(c4ccc(C5CCC(=O)NC5=O)cc4F)CC3)CC2)ccc1Nc1ncc(C(F)(F)F)c(N2CCC[C@](C)(O)C2)n1 (stereo partly drawn)", "target": "PIP5K1A", "test": "binding, competition with immobilised ligand", "conditions": "1 µM", "measurement": "remaining binding", "result": "70%"}
{"Compound": "CC1=C(/C=C/C(C)=C/C=C/C(C)=C/C=C/C=C(C)/C=C/C=C(C)/C=C/C2=C(C)CCCC2(C)C)C(C)(C)CCC1", "target": "KDR", "test": "enzyme activity, inhibitor, TR-FRET", "conditions": "40 µM", "measurement": "inhibition", "result": "-6.3%"}
{"Compound": "C1=C/COCc2cc(ccc2OCCN2CCCC2)Nc2nccc(n2)-c2cccc(c2)COC/1", "target": "1-phosphatidylinositol 3-phosphate 5-kinase (PIKFYVE, Homo sapiens, UniProt Q9Y2I7)", "test": "cell-free assay", "conditions": "0.1 µM", "measurement": "remaining signal", "result": "17%"}
{"Compound": "Cc1cc(O)c(-c2ccc([C@@H](C)CN(C)C)cc2)c2c1[nH]c(=O)c1sccc12", "target": "Serine/threonine-protein kinase Nek4 (NEK4, Homo sapiens, UniProt P51957)", "test": "enzyme activity, inhibitor", "conditions": "0.1 µM", "measurement": "inhibition", "result": "0.965%"}
{"Compound": "CC(=O)ON=C1C=CC(=C(C#N)c2ccccc2)C=C1", "target": "Glycogen synthase kinase-3 beta (GSK3B, Homo sapiens, UniProt P49841)", "test": "enzyme activity, inhibitor, ADP detection", "conditions": "20 µM", "measurement": "activity vs control", "result": "82%"}
{"Compound": "CC(C)c1ccc(Sc2ccc3nnc(C(F)(F)F)n3n2)cc1", "target": "Glutamate NMDA receptor; Grin1/Grin2a (Grin1/Grin2a, Rattus norvegicus, UniProt P35439+Q00959)", "test": "ion current, two-electrode voltage clamp", "conditions": "30 µM, oocytes", "measurement": "remaining activity", "result": "97%"}
{"Compound": "COc1ccc(-c2cc(=O)c3c(O)cc(O[C@@H]4O[C@H](CO[C@@H]5O[C@@H](C)[C@H](O)[C@@H](O)[C@H]5O)[C@@H](O)[C@H](O)[C@H]4O)cc3o2)cc1O", "target": "KDR", "test": "enzyme activity, inhibitor, TR-FRET", "conditions": "40 µM", "measurement": "inhibition", "result": "51.5%"}
{"Compound": "CNS(=O)(=O)c1ccc(Nc2ncc(C(F)(F)F)c(N3CCC[C@](C)(O)C3)n2)c(C)c1", "target": "PIP5K1A", "test": "binding, competition with immobilised ligand", "conditions": "1 µM", "measurement": "remaining binding", "result": "100%"}
{"Compound": "CCN1/C(=C/C(C)=O)Sc2ccc(F)cc21", "target": "Vasopressin V1b receptor (AVPR1B, Homo sapiens, UniProt P47901)", "test": "ligand displacement, radioligand", "conditions": "10 µM", "measurement": "inhibition", "result": "2.63%"}
{"Compound": "CC(=O)/C=C/C=C(C)/C=C/C1=C(C)CC(O)CC1(C)C (stereo in doubt)", "target": "D14 (Oryza sativa, UniProt Q10QA5)", "test": "thermal stability, DSF", "conditions": "10 µM", "measurement": "ΔTm", "result": "2.75 °C"}
{"Compound": "COc1ccc2oc(-c3ccc4nc(N)oc4c3)c/c(=N\\c3ccccc3NC(=O)CCN)c2c1", "target": "Activin receptor type-1-like (ACVRL1, Homo sapiens, UniProt P37023)", "test": "binding", "conditions": "1 µM", "measurement": "remaining binding", "result": "106%"}
